Only a selection was taken, and hits are over-represented in it overall.
p-CIP stab down = p/CIP-EGFP fusion destabilizers, primary screen, fluorescence, F442A cells | Q05BA5 | 16 h | decrease of EGFP signal, % at 10 µM | 290,000 tested, 0.01% active;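 active = EGFP signal decrease of at least 30% at 10 µM or well 3 SD below plate mean, unless failing retest; inactive = the rest, including hits failing retest or dose response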
Target sequence (Q05BA5 1-1403): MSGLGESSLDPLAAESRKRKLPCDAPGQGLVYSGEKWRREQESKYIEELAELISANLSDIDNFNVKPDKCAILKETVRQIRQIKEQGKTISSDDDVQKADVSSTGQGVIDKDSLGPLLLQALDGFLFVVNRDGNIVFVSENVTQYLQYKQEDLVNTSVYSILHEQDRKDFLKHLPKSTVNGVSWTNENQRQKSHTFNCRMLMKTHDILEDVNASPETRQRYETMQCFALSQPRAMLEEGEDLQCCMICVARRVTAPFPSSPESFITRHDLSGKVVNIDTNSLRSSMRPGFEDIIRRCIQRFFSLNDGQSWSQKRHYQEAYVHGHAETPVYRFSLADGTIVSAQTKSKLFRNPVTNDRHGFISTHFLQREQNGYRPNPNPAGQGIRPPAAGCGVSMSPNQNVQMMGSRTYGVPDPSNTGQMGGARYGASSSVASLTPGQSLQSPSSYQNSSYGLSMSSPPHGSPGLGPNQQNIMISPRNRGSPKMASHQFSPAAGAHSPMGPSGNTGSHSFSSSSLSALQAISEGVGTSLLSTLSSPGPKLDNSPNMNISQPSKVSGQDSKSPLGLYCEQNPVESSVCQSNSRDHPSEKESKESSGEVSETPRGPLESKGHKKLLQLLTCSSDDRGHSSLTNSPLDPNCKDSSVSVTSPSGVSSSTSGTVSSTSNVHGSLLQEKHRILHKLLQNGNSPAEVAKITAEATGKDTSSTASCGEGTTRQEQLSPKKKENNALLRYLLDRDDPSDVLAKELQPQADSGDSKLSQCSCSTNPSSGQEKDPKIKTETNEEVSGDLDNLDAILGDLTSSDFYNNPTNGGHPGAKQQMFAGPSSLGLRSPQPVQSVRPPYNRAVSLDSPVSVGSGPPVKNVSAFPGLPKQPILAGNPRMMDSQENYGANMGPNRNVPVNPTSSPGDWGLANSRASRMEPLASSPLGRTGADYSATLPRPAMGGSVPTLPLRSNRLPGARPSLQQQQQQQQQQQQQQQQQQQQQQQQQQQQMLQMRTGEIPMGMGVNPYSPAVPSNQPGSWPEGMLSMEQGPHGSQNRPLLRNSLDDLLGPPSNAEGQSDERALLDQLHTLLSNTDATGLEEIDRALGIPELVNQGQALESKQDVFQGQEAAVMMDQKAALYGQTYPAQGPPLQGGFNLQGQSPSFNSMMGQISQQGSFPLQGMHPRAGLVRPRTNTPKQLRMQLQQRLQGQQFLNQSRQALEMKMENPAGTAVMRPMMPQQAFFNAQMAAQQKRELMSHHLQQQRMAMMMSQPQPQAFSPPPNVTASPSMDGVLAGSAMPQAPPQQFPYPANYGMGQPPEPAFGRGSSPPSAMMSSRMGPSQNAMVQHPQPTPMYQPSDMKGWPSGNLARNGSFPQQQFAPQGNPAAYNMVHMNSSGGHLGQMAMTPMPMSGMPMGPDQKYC
Beta2AR agonist = beta2AR agonists driving receptor internalization, primary screen, cell-based, FAP fluorogen, flow cytometry. AID 504454, 2011. response, % (no concentration beside the values). Beta-2 adrenergic receptor (Homo sapiens), P07550. 340,000 tested, 0.43% active. Am2.2-beta2AR cells;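 active = response above a set limit, near 3 SD of response in nonfluorescent compounds, cut at about 42% in these data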
XBP1 UPR activ = activators of adaptive XBP1 UPR arm, primary screen, cell-based, CHO-XBP1 luciferase reporter, luminescence, uHTS; IRE1-XBP1 UPR activation; percent of tunicamycin response, DMSO as zero; AID 463104, 2010; activation, % at 20 µM; 330,000 tested, 0.33% active;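 active = versus positive control, 20 µM dose yields 30% or more activation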
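incubation = overnight seeding at 37 °C, 6 h compound treatment at 37 °C | assay system = CHO-XBP1 cells stably carrying IRE1-XBP1-driven luciferase reporter | input = 1000 cells per well | detection = luciferase luminescence | dosing = single point, 20 µM final compound, 1% DMSO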
Dynein cargo inh = inhibitors of GR-EGFP nuclear translocation, primary screen, dynein cargo transport inhibitor project, imaging, high-content, 3617.4 mouse cells | test concentration mostly 20 µM; stimulated with dexamethasone, 1 µM; hits give low values | z-score, hits read low | 220,000 tested, 0.47% active | AID 1381, 2008;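 active = plate z-score of nuclear minus cytoplasmic receptor signal below a set negative limit, without overly bright fluorescence or cell loss, cut at about -3.5 in these data, passing the limit was not always enough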;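 note: z-score of nuclear minus cytoplasmic ring GR-EGFP intensity difference per well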
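Also added – dexamethasone, 1.0 µM final · Buffer or medium – tet-free, stripped-serum medium · Schedule – induction 48 h, compound 1 h, agonist 30 min · Detection – formaldehyde fixation, Hoechst nuclear stain, 10x automated fluorescence imaging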
CHOP inh = inhibitors of CHOP promoter induction, primary screen, cell-based, unfolded protein response, luciferase reporter; CHO-K1 CHOP-promoter luciferase, tunicamycin-induced, 15-18 h; inhibition, % at 10 µM; 220,000 tested, 3.8% active;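 active = compounds that reduced the stress-induced luciferase reporter signal by more than about 70% of percent inhibition, limit read from the data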
UPR CHOP act = activators of apoptotic CHOP UPR arm, primary screen, cell-based, CHO-CHOP luciferase reporter, luminescence, uHTS; activation, % at 10 µM; UPR activation; percent of tunicamycin response over DMSO baseline; 330,000 tested, 0.34% active;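 active = at 10 µM dose, activation of 40% or more, normalized to positive control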
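Assay system: CHO-CHOP cells, stable luciferase reporter of PERK-eIF2a-CHOP signalling / Buffer or medium: F12 plus 10% serum / Compound dosing: one dose, 10 µM in 0.5% DMSO / Times: 6 h compound treatment, 37 °C / Technique: luciferase luminescence / Read-out: % reporter activation, DMSO baseline versus tunicamycin full activation / Benchmarks: tunicamycin and DMSO controls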
Beta2AR ag CP1 = beta2AR agonists via receptor internalization, confirmation, cell-based, FAP fluorogen, flow cytometry, single point, cherry pick 1; shares compounds with Beta2AR agonist; Am2.2-beta2AR cells, FAP surface receptor; hits give low values; percent response (surface receptor), % at 10 µM; 1,100 tested, 25% active; AID 540358, 2011;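 active = surface receptor percent response at or below 58%, roughly 3 SD from nonfluorescent compounds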
FAP fluor counter = counter-screen for beta-2AR agonists: fluorescence in Am2.2 cells. calls only at 10 µM. 1,100 tested, under 10 active. FAP fluorogen flow cytometry, fluorescence counterscreen; hits give low values. AID 588765. shares compounds with Beta2AR agonist;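 active = percent response below a set limit in fluorescence channel 1 and below 50% in channel 8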
Numbers stand for hits; n = inactive; x = not tested or not shown; + = active, no number.

SMILES	p-CIP stab down	Beta2AR agonist	XBP1 UPR activ	Dynein cargo inh	CHOP inh	UPR CHOP act	Beta2AR ag CP1	FAP fluor counter
O=c1[nH]c2ccccc2cc1CN(Cc1ccco1)S(=O)(=O)c1ccccc1	n	n	n	x	x	n	n	n
CSc1nc2ccc(NC(=O)CSc3nnc(N)s3)cc2s1	n	n	n	n	n	n	x	x
COc1cc(C(=O)OCC(=O)NC2CC2)ccc1OCCC(C)C	x	n	n	x	x	n	x	x
CC(=O)N1c2ccccc2C(C)(c2ccccc2)CC1(C)C (stereo unspecified)	n	54.3	n	n	n	n	44.6	n
S=C(NCC1CCCO1)NC1CCCCC1 (stereo unspecified)	n	n	n	n	n	n	x	x
CCOC(=O)C1=C(N)n2c(s/c(=C\c3ccco3)c2=O)=C(C(=O)OCC)C1c1ccco1 (stereo unspecified)	n	n	x	n	x	x	x	x
COc1ccc(C(=O)NCC(c2ccco2)N2CCc3ccccc32)cc1 (stereo unspecified)	x	54	n	x	x	n	n	n
CCOc1ccc(NS(=O)(=O)c2ccc3c(c2)CCN3C(=O)CCC(=O)O)cc1	n	n	n	n	n	n	x	x
CCOC(=O)c1[nH]c(=S)n(Cc2ccccc2)c1C(=O)OCC	x	42.9	x	x	x	x	n	n
N=c1n(Cc2ccc(Cl)cc2)c2ccccc2n1CC(O)COc1ccccc1 (stereo unspecified)	n	42.7	n	n	83.2	n	18.7	n
O=C(Cn1cc(C(F)(F)F)cc(Cl)c1=O)NCCc1ccc(Cl)cc1Cl	n	55.2	n	n	74.0	n	n	n
C/C(=N/NC(=O)c1ccc(Br)o1)c1cccc(NC(=O)c2ccc(F)cc2)c1	n	n	n	x	x	n	x	x
CCCN(C(=O)CSc1ncnc2sccc12)c1c(N)n(Cc2ccccc2)c(=O)[nH]c1=O	x	n	n	x	x	n	x	x
COc1ccc2[nH]c3c(NCCC4=CCCCC4)ncnc3c2c1	n	45.2	x	n	71.9	x	n	n
CCOC(=O)Cc1csc(NC(=O)CSc2nnnn2-c2ccc(C)cc2C)n1	n	n	n	n	n	n	x	x
CCOc1ccccc1N1CCN(C(=O)CC(C)C)CC1	n	n	n	n	n	n	x	x
COc1ccc(-c2cc(-c3cccs3)c(C#N)c(SCC(=O)NCc3ccco3)n2)cc1	n	n	n	n	x	n	x	x
COc1ccc(CCN2CNc3c(c(=O)n(C)c(=O)n3C)C2)cc1	n	n	n	n	n	n	x	x
O=C(CCS(=O)(=O)c1ccccc1)Nc1nc2c(s1)COc1ccccc1-2	n	59.2	n	n	n	n	n	n
O=C(CN(c1ccccc1F)S(=O)(=O)c1ccccc1)NC1CCCCCC1	n	53.4	n	n	n	n	n	n
CN(C(=O)c1ccc(NC(=O)Cc2cccc(NC(=O)C3CCN(C(=O)C4CCCC4)CC3)c2)cc1)C1CC1	x	n	x	x	x	x	n	n
O=C(NCc1nc(-c2ccc(C(F)(F)F)cc2)no1)Nc1ccc(F)cc1F	n	n	n	n	n	n	x	x
FC(F)(F)c1nnc2c(Sc3ccccc3)nc3ccccc3n12	n	n	n	n	n	n	x	x
CC(=O)Nc1nonc1NC(C)=O	n	n	n	n	n	n	x	x
CN(C)CC/C=C1\c2ccccc2Sc2ccc(Cl)cc21	n	53.1	n	n	n	n	n	n
SMILES	p-CIP stab down	Beta2AR agonist	XBP1 UPR activ	Dynein cargo inh	CHOP inh	UPR CHOP act	Beta2AR ag CP1	FAP fluor counter
Cc1c(Cl)cccc1NC(=O)CCN1CCC(C(N)=O)CC1	n	n	n	x	x	n	x	x
O=C(COC(=O)C1CCN(S(=O)(=O)c2cccs2)CC1)Nc1ccc(F)cc1F	n	n	n	n	n	n	x	x
N#C/C(=C\c1ccncc1)c1nc2ccccc2[nH]1	n	n	n	n	n	n	x	x
CN(C(=O)c1ccc(NC(=O)Cc2cccc(NC(=O)C3CCN(C(=O)C4CC4)CC3)c2)cc1)C1CCCC1	x	n	n	x	x	n	n	n
Cc1cc(C)n2nc(C(=O)Nc3ccc(S(=O)(=O)N4CCCC4)cc3)nc2n1	n	45.6	n	n	n	n	n	n
CC(=O)C1=C(C)NC(SCC(=O)Nc2nccs2)=C(C#N)C1c1ccccc1Cl (stereo unspecified)	n	n	n	n	n	n	x	x
CSc1ncccc1C(=O)N1CCN(S(=O)(=O)c2cc(C)ccc2C)CC1	n	n	n	x	x	n	x	x
COC(=O)N/N=C/c1ccc(-c2cccc(Cl)c2)o1	n	n	n	n	n	n	x	x
CCOCCCNC(=O)c1cc(-c2cccnc2)nc2ccc(S(=O)(=O)N3CCC(C)CC3)cc12	n	59.4	n	x	x	n	56.8	n
O=C(N[C@@H](Cc1ccccc1)C(=O)OCc1ccccc1)c1nc[nH]c1C(=O)NCc1ccccc1	n	62.9	n	n	n	n	n	n
O=[N+]([O-])c1cc(C(F)(F)F)ccc1Sc1nccn1Cc1ccccc1	n	n	n	n	n	n	x	x
CCOC(=O)c1[nH]ncc1CN1CCCC(C(=O)c2ccc(OC)c(OC)c2)C1 (stereo unspecified)	n	47	n	n	n	n	n	n
CC(C)=CCC[C@](C)(O[C@@H]1O[C@H](CO[C@@H]2O[C@H](CO)[C@@H](O)[C@H](O)[C@H]2O)[C@@H](O)[C@H](O)[C@H]1O)C1CC[C@]2(C)C1C(=O)CC1[C@@]3(C)CC[C@H](O[C@H]4O[C@@H](CO)[C@H](O)[C@@H](O)[C@@H]4O)C(C)(C)C3CC[C@]12C (stereo partly specified)	x	n	n	x	x	n	x	x
Cc1ccc(S(=O)(=O)c2ccc([N+](=O)[O-])cn2)cc1	n	65.0	n	x	x	n	n	n
CC(OC(=O)CN(C)S(=O)(=O)c1ccc(Cl)cc1)C(=O)Nc1ncc(Cl)cc1Cl (stereo unspecified)	n	n	n	n	n	n	x	x
COc1ccc(S(=O)(=O)N(Cc2ccco2)Cc2cc3ccccc3[nH]c2=O)cc1	n	n	n	x	x	n	n	n
C=CCn1cnc2c(nnn2-c2ccc(C)c(C)c2)c1=O	n	n	n	n	n	n	x	x
CSc1nc(N)nc2c1ncn2C1OC(CO)CC1O (stereo unspecified)	x	n	x	x	x	x	x	x
CC(C)(C)c1ccc(-n2nc(C#N)c(Cl)cc2=O)cc1	n	52.3	n	n	107.7	n	21.9	+
CCn1nc(NS(=O)(=O)c2ccc(F)cc2)c2cc3cccc(C)c3nc21	n	n	n	x	x	n	n	n
